Measurements as given in ChEMBL document CHEMBL1148788 (J Med Chem, 2007).

Legend:
[1] = Displacement of [3H]methyllycaconitine from chimeric alpha-7nAChR W55A mutant /5HT3A receptor in tsA201 cells; format: cell-based, Homo sapiens
Method in brief: (§1)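 tsA-201 cells transiently transfected with 4 µg WT or mutant α7/5-HT3A chimera and assayed 2 days later. Membranes washed twice at 50000g in 50 mM Tris-HCl pH 7.2. Incubated with 0.5 nM [3H]MLA and compound for 2.5 h at room temperature with shaking; nonspecific binding with 5 mM (S)-nicotine. PEI-soaked GF/C filtration, scintillation counting. Ki derived; duplicate, 3–7 experiments.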

[2] = Displacement of [3H]methyllycaconitine from chimeric alpha-7nAChR K145R mutant /5HT3A receptor in tsA201 cells; format: cell-based, Homo sapiens; method in brief: as §1
[3] = Antagonist activity at human alpha7nAChR Y93A mutant co-expressed with human Ric3 in tsA201 cells by FMP assay; format: functional, cell-based
[4] = Displacement of [3H]methyllycaconitine from chimeric alpha-7nAChR D197A mutant/5HT3A receptor in tsA201 cells; format: cell-based, Homo sapiens; method in brief: as §1
[5] = Antagonist activity at human alpha-7 nAChR Y195A mutant coexpressed with human Ric3 in tsA201 cells by FMP assay; format: functional, cell-based
[6] = biological target: Neuronal acetylcholine receptor; alpha4/beta2 (Rattus norvegicus, UniProt P09483+P12390); assay: Displacement of [3H]epibatidine from rat recombinant alpha-4-beta-2 nAChR in HEK293 cell line; format: cell-based
[7] = Displacement of [3H]methyllycaconitine from chimeric alpha-7nAChR S150A mutant/5HT3A receptor in tsA201 cells; format: cell-based, Homo sapiens; method in brief: as §1
[8] = Displacement of [3H]methyllycaconitine from chimeric alpha7nAChR R79A mutant/5HT3A receptor R79A mutant in tsA201 cells; format: cell-based, Homo sapiens; method in brief: as §1
[9] = Displacement of [3H]methyllycaconitine from chimeric alpha-7nAChR Y195F mutant/5HT3A receptor in tsA201 cells; format: cell-based, Homo sapiens; method in brief: as §1

Neuronal acetylcholine receptor; alpha4/beta2, sequence (P09483 whole entry): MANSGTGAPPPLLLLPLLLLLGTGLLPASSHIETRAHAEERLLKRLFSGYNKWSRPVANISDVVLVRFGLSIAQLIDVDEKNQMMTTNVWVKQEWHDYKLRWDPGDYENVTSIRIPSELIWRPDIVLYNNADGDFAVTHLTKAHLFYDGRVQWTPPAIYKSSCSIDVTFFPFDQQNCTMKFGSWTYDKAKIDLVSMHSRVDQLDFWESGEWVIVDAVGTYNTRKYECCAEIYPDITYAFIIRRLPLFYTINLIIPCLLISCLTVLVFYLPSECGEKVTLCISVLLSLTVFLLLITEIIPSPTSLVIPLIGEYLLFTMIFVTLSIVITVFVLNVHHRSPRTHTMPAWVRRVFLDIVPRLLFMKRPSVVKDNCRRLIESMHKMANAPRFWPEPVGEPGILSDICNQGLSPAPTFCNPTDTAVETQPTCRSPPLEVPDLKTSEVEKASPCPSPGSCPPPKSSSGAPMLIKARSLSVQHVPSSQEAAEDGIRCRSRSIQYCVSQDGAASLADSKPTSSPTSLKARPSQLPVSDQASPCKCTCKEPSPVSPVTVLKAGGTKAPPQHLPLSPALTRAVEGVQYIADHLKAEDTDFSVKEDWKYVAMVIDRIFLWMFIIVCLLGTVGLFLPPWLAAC
Neuronal acetylcholine receptor; alpha4/beta2, sequence (P12390 whole entry): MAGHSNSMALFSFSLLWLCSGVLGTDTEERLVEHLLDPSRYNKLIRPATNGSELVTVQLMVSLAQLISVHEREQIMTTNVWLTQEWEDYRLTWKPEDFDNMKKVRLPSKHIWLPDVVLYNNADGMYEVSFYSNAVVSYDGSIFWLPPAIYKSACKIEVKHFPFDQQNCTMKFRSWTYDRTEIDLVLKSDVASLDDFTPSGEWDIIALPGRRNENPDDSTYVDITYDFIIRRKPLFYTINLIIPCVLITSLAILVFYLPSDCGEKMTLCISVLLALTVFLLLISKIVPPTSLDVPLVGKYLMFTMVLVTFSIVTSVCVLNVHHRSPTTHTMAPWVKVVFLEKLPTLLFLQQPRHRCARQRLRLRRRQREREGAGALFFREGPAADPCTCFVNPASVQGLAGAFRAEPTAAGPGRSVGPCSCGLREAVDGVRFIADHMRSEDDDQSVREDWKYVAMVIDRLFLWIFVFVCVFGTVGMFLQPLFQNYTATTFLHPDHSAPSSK

O=[N+]([O-])c1ccc(C[N+]23CC[C@@H]4[C@@H]5[C@@H]6[C@@H](OCC=C(C2)[C@@H]6C[C@@H]43)N2c3ccccc3[C@@]34CC[N+]6(Cc7ccc([N+](=O)[O-])cc7)CC7=CCO[C@H]([C@@H]([C@H]23)[C@H]7C[C@@H]46)N5c2ccccc2)cc1.[Br-].[Br-] (stereo partly drawn)
Ki [1]: 130 nM | pKi [1]: 6.89 | Ki [2]: 58 nM | pKi [2]: 7.24 | IC50 ([3]; read-out: IC50): 19000 nM | IC50 ([3]; read-out: pIC50 (converted)): 19500 nM | Ki [4]: 31 nM | pKi [4]: 7.51 | IC50 ([5]; read-out: IC50): 25000 nM | IC50 ([5]; read-out: pIC50 (converted)): 25100 nM | pKi ([6]; hek293): < 4 | Ki ([6]; read-out: Ki): > 100000 nM | Ki [7]: 35 nM | pKi [7]: 7.45 | Ki [8]: 32 nM | pKi [8]: 7.5 | Ki [9]: 50 nM | pKi [9]: 7.3
